Holding throughout (assay type): biochemical
For one assay, the target named is T1, meprin α (Homo sapiens, UniProt Q16819).
T1 sequence (Q16819 66-653 limits assumed): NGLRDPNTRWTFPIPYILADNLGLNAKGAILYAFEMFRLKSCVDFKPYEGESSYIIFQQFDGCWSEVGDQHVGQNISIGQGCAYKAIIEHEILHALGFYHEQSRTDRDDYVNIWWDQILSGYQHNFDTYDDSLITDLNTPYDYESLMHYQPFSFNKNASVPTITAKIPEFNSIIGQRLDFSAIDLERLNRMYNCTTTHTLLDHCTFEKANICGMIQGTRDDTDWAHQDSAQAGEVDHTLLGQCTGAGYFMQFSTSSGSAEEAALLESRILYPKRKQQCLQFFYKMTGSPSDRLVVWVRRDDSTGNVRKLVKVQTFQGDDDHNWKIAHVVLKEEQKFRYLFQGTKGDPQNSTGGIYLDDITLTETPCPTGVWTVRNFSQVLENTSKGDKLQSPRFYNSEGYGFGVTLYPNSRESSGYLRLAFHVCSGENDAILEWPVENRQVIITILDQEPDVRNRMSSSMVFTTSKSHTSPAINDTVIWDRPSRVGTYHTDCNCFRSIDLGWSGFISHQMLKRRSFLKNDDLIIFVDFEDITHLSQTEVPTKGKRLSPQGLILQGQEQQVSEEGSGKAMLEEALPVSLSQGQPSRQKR
The experiment in a line: Meprin α HTS FRET assay, dose response. The note with it: read-out: IC50 Meprin α; selectivity testing; n = 3 Mean ± SD. An outline of the steps:
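Recombinant human Strep-tagged meprin α was expressed in baculovirus-infected BTI-TN-5B1-4 cells, trypsin-activated, then freed of trypsin. It was used as a 2x solution at 2.6 nM in 50 mM Hepes, 0.01% Brij-35, pH 7.5. Test compound was pre-incubated 30 min at RT, then 2x (MCA)-YVADAPK-(K-ε-DNP) at 20 μM was added for 1 h at RT. Read at ex 324/em 393 nm. 3-fold dilutions in quadruplicate; 4-parameter fit; 0.1% or 1.0% DMSO.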

Assay [1] deals with T2, meprin β (Homo sapiens, UniProt Q16820).
T2 sequence (Q16820 62-614 limits assumed): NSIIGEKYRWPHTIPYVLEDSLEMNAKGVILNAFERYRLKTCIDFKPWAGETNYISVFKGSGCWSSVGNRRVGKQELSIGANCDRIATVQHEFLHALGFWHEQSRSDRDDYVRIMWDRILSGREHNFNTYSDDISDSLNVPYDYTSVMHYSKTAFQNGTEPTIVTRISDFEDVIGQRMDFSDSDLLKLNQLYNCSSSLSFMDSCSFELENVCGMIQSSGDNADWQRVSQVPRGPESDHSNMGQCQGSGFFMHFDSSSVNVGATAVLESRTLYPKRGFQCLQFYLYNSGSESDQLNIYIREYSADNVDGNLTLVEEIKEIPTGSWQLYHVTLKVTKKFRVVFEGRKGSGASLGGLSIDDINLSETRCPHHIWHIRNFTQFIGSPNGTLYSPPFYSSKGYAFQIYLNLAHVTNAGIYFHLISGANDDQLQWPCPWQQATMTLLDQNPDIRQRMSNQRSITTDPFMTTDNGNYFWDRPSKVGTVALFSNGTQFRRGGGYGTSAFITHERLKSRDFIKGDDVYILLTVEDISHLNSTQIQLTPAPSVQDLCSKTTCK
Put plainly: Meprin β HTS FRET assay, dose response. The note with it: dose response experiment, data not shown. In a few lines:
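Trypsin-activated meprin β (trypsin removed on immobilized ovomucoid) in 50 mM Hepes, 0.01% Brij-35, pH 7.5, added as 2x (0.15 nM) solution. Pin-transferred inhibitor was preincubated 30 min at RT. 2x (20 μM) (MCA)-EDEDED-(K-ε-DNP) was then added, run 1 h at RT, and read at ex 324/em 393 nm. A 3-fold dilution series was run in quadruplicate, and % inhibition was fitted with a 4-parameter equation. DMSO final was 0.1% or 1.0%.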

A further assay concerns the target T3, MMP-1 (Homo sapiens, UniProt P03956).
T3 sequence (P03956 100-469): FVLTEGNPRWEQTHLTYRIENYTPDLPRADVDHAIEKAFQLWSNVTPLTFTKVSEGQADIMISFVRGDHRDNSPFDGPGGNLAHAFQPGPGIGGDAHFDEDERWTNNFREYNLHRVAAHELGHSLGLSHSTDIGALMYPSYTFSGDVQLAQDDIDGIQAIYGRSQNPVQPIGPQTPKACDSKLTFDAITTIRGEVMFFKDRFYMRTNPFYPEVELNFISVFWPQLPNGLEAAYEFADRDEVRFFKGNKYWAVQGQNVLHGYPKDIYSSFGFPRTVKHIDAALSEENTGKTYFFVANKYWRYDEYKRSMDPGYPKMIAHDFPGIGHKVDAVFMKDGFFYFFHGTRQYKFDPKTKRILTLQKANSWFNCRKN
The experiment in a line: Selectivity testing against zinc metalloproteases: MMP-1. Particulars: read-out: IC50 MMP-1; n = 3 Mean ± SD.

The next assay deals with T4, MMP-2 (Homo sapiens, UniProt P08253).
T4 sequence (P08253 110-660): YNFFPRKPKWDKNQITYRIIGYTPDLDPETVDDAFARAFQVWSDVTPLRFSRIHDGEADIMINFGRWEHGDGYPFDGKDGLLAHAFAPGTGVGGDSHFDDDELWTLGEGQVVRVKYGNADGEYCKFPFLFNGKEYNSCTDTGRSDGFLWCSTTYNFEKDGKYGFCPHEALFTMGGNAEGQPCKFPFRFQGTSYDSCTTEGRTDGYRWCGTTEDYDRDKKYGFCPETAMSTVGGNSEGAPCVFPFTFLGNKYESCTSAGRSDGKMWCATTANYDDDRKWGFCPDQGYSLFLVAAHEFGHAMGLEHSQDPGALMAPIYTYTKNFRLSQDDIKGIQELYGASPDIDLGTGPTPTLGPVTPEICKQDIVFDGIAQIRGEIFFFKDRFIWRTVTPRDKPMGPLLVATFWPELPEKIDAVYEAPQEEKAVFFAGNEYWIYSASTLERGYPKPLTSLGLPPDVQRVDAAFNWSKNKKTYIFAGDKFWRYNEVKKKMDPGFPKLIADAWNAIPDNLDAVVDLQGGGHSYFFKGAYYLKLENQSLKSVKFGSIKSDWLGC
Put plainly: Selectivity testing against zinc metalloproteases: MMP-2. The note with it: read-out: IC50 MMP-2; n = 3 Mean ± SD.

A further assay deals with MMP-9 (Homo sapiens, UniProt P14780). The experiment in a line: Selectivity testing against zinc metalloproteases: MMP-9. Particulars: read-out: IC50 MMP-9; n = 3 Mean ± SD.
Chain of MMP-9 (P14780 94-707, species assumed): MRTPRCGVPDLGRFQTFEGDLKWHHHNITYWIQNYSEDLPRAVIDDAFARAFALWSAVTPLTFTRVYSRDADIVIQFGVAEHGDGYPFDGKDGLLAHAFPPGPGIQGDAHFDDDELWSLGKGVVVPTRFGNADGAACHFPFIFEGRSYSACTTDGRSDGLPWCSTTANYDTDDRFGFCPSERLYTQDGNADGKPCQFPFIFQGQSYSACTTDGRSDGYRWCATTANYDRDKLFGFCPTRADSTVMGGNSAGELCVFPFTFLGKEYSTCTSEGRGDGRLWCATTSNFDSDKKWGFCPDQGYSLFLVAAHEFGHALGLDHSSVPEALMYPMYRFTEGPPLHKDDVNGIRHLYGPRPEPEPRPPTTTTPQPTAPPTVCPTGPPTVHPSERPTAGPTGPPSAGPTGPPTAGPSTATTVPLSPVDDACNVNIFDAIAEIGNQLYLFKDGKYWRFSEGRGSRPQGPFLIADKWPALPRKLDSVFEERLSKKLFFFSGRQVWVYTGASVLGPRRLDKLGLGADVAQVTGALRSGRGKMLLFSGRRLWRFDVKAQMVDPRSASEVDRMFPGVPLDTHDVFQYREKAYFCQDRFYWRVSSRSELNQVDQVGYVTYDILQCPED
The target in another assay is MMP-13 (Homo sapiens, UniProt P45452). Put plainly: Selectivity testing against zinc metalloproteases: MMP-13. The note with it: read-out: IC50 MMP-13; n = 3 Mean ± SD.
For the next assay, the target named is T5, ADAM10 (Homo sapiens, UniProt O14672).
T5 sequence (O14672 214-748): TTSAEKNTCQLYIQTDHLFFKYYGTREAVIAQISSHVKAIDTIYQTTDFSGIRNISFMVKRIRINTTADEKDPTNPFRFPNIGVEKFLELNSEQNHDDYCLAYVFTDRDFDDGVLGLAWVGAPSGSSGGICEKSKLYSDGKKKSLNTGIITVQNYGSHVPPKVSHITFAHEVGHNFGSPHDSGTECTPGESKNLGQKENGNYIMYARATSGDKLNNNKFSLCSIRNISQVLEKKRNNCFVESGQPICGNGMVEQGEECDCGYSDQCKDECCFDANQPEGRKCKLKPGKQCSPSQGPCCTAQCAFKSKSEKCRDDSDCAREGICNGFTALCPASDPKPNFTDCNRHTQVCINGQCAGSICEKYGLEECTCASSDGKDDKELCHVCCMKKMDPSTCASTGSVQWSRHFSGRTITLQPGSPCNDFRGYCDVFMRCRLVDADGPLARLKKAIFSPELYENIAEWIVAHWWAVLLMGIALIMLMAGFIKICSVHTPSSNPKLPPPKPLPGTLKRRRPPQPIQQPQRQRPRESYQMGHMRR
The experiment in a line: Selectivity testing against zinc metalloproteases: ADAM10. Particulars: read-out: IC50 ADAM10; n = 3 Mean ± SD.

The next assay concerns the target ADAM17 (Homo sapiens, UniProt P78536). Put plainly: Selectivity testing against zinc metalloproteases: ADAM17. Particulars: read-out: IC50 ADAM17; n = 3 Mean ± SD.
Assay [2] deals with T2, meprin β. The experiment in a line: Meprin β LOPAC pilot screen. Particulars: 18 μM.

Results on one compound are retold here after article PMC4339026 (Biopolymers, 2014).

What is called IC50 is the concentration needed to halve the response being measured.

Chain of ADAM17 (P78536 215-824, species assumed): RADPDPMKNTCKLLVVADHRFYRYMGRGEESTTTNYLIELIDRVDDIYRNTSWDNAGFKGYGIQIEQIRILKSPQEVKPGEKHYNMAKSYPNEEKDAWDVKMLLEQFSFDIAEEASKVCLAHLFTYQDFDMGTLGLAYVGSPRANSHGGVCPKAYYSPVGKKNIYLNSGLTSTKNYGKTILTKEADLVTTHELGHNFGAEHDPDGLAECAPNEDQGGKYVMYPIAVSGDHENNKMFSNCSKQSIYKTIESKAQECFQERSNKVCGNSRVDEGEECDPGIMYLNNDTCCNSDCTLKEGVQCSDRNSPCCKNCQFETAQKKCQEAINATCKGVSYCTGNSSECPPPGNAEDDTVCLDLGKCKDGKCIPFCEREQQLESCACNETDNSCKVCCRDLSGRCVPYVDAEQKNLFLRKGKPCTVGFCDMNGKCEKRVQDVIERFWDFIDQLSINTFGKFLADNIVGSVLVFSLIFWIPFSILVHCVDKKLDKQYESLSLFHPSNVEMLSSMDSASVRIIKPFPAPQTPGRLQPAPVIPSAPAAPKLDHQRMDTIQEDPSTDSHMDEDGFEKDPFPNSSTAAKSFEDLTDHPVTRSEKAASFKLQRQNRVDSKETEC

Consider `N.N.[Cl][Pt][Cl]` [Cisplatin, cisplatin], for which the half-inhibitory concentration (IC50) was > 100 µM at meprin α; 5.1 ± 0.5 µM on MMP-1; 5.1 ± 0.6 µM at MMP-2; 13.9 ± 2.1 µM at MMP-9; > 100 µM at MMP-13; 4.2 ± 0.2 µM on ADAM10. The IC50 at ADAM17 stood at 5.1 ± 0.4 µM. On meprin β [1], the “meprin β dose response behaviour” value is given as “dose dependent negative inhibition”. On meprin β [2], the “% inhibition meprin β in pilot screen” value is on record as “negative inhibition values”. Also, the “meprin β LOPAC pilot screen outcome” value at meprin β [2] (hit cutoff 25% inhibition) is “selective hits”.
